ChEMBL document CHEMBL3124861, “Application of ProTide technology to gemcitabine: a successful approach to overcome the key cancer resistance mechanisms leads to a new agent (NUC-1031) in clinical development” (J Med Chem, 2014)
Activity calls are given as the source filed them. The calls are words filed in the database; no cut-off is given here.

Assays:
[1] = system: CCRF-CEM; experiment: Cytostatic activity against human CEM cells after 72 hrs by coulter counter analysis; format: functional, cell-based
Outline: (§1)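 Tumor cell proliferation assay with murine leukemia and human T-lymphoblast cells. IC50 is the concentration that inhibits proliferation by 50%. Values are means of at least two independent experiments.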

[2] = system: L1210; experiment: Cytostatic activity against mouse L1210 cells after 48 hrs by coulter counter analysis; format: functional, cell-based; conditions: L1210, 48 h; outline: as §1
[3] = system: MIA PaCa-2; experiment: Cytostatic activity against human MIAPaCa2 cells after 72 hrs by MTS assay; format: functional, cell-based; conditions: MIA PaCa-2, 72 h
Outline: (§2)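 Pancreatic carcinoma cell proliferation assay. IC50 is the concentration that inhibits tumor cell proliferation by 50%. Values are means of at least two independent experiments.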

[4] = system: BXPC-3; experiment: Cytostatic activity against human BxPC3 cells after 72 hrs by MTS assay; format: functional, cell-based; conditions: BXPC-3, 72 h; outline: as §2
[5] = system: MIA PaCa-2; experiment: Ratio of gemcitabine IC50 to compound IC50 for human MIAPaCa2 cells after 72 hrs by MTS assay; format: functional
[6] = Metabolic stability in human liver microsomes assessed as compound remaining at 0.5 uM after 1 hr by HPLC-Ms/Ms analysis; format: ADME; conditions: read-out: Stability
Outline: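 Compounds incubated with human liver microsomes for 1 h. Percentage of parent remaining measured.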

[7] = Half life in human hepatocytes at 1 uM; format: ADME, cell-based, Hepatocyte
Outline: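 Compounds incubated with human hepatocytes. Half-life determined.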

[8] = system: BXPC-3; experiment: Ratio of gemcitabine IC50 to compound IC50 for human BxPC3 cells after 72 hrs by MTS assay; format: functional
[9] = Prodrug activation assessed as carboxypeptidase Y (unknown origin)-mediated formation of (S)-2-((((2R,3R,5R)-5-(4-amino-2-oxopyrimidin-1(2H)-yl)-4,4-difluoro-3-hydroxytetrahydrofuran-2-yl)methoxy)oxidophosphorylamino)propanoate at 3 mg measured within 12 hrs by [31P]-NMR spectroscopic analysis
Outline: (§3)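 The prodrug was dissolved in acetone-d6 with Trizma buffer (pH 7.6). A blank spectrum was recorded at 25 °C, then carboxypeptidase Y was added. Conversion was followed by 31P NMR spectra recorded over time, with peaks assigned by chemical shift.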

[10] = Prodrug activation assessed as carboxypeptidase Y (unknown origin)-mediated formation of (S)-2-((((2R,3R,5R)-5-(4-amino-2-oxopyrimidin-1(2H)-yl)-4,4-difluoro-3-hydroxytetrahydrofuran-2-yl)methoxy)oxidophosphorylamino)propanoate at 3 mg measured after 10 mins by [31P]-NMR spectroscopic analysis; outline: as §3
[11] = Prodrug activation assessed as carboxypeptidase Y (unknown origin)-mediated formation of (2S)-2-((((2R,3R,5R)-5-(4-amino-2-oxopyrimidin-1(2H)-yl)-4,4-difluoro-3-hydroxytetrahydrofuran-2-yl)methoxy)(phenoxy)phosphorylamino)propanoate at 3 mg measured within 10 mins by [31P]-NMR spectroscopic analysis; outline: as §3
[12] = system: Serum; experiment: Prodrug activation in rat serum assessed as formation of (S)-2-((((2R,3R,5R)-5-(4-amino-2-oxopyrimidin-1(2H)-yl)-4,4-difluoro-3-hydroxytetrahydrofuran-2-yl)methoxy)oxidophosphorylamino)propanoate at 5 mg measured after 6.5 mins by [31P]-NMR spectroscopic analysis; format: cell-free
Outline: (§4)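 The prodrug was incubated in human or rat serum and followed over time by 31P NMR. Metabolites were assigned by chemical shift. Human serum spectra were resolved by Lorentz-Gauss deconvolution.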

[13] = system: Mus musculus; experiment: Toxicity in Balb/c nude mouse xenografted with human BxPC3 cells assessed as change in body weight at 0.19 to 0.076 mmol/kg, ip administered 2 times per week for 2 weeks measured every week during compound treatment; format: organism-based, BXPC-3; conditions: in vivo, 336 h
[14] = system: BXPC-3; experiment: Antitumor activity against human BxPC3 cells xenografted in Balb/c nude mouse assessed as tumor growth inhibition at 0.19 mmol/kg, ip administered every week for 3 weeks; format: functional, organism-based
[15] = system: MIA PaCa-2; experiment: Antitumor activity against human MIAPaCa2 cells xenografted in Balb/c nude mouse assessed as tumor growth inhibition at 0.076 mmol/kg, ip measured on day 7; format: functional, organism-based
[16] = system: MIA PaCa-2; experiment: Antitumor activity against human MIAPaCa2 cells xenografted in Balb/c nude mouse assessed as tumor growth inhibition at 0.19 mmol/kg, ip administered every week for 3 weeks; format: functional, organism-based
[17] = system: Mus musculus; experiment: Toxicity in Balb/c nude mouse xenografted with human MIAPaCa2 cells assessed as change in body weight at 0.19 to 0.076 mmol/kg, ip administered 2 times per week for 2 weeks measured every week during compound treatment relative to vehicle-treated control; format: organism-based, MIA PaCa-2; conditions: in vivo, 336 h
[18] = Prodrug activation in human BxPC3 cells assessed as formation of dFdCTP after 24 hrs in presence of hENT1 inhibitor NBTI; format: cell-based; conditions: bxpc-3, 24 h
Outline: (§5)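 Pancreatic cells were exposed to the agent for 24 h, with or without a dCK inhibitor or the hENT1 inhibitor NBTI. Intracellular dFdCTP was measured by UPLC-MS/MS on a C18 column. Elution used a 10 mM ammonium acetate/acetonitrile gradient at 700 μL/min. Detection was by triple-quadrupole heated electrospray, transition m/z 502.0→159.0 at 37 V collision energy.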

[19] = Prodrug activation in human MIAPaCa2 cells assessed as formation of dFdCTP after 24 hrs in presence of dCK inhibitor 2T2D; format: cell-based; conditions: mia paca-2, 24 h; outline: as §5
[20] = Prodrug activation in human BxPC3 cells assessed as formation of dFdCTP after 24 hrs in presence of dCK inhibitor 2T2D; format: cell-based; conditions: bxpc-3, 24 h; outline: as §5
[21] = Prodrug activation in human MIAPaCa2 cells assessed as formation of dFdCTP after 24 hrs in presence of hENT1 inhibitor NBTI; format: cell-based; conditions: mia paca-2, 24 h; outline: as §5
[22] = target: T1, Cytidine deaminase (Homo sapiens, UniProt P32320); experiment: Drug degradation assessed as recombinant human cytidine deaminase-mediated dFdU formation at 100 uM measured at 30 mins by UV absorption spectroscopic analysis; format: ADME; conditions: 0.5 h
Outline: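 The nucleoside or prodrug was incubated with cytidine deaminase for 30 min. Deamination was followed by UV absorbance spectra recorded between 220 and 350 nm.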

[23] = Cytotoxicity against human PANC1 cells assessed as cell viability by MTT assay in presence of hENT1 inhibitor dipyridamole; format: functional, cell-based; conditions: PANC-1
Outline: (§6)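 PANC1 pancreatic cancer cells were grown with the test agent, with or without dipyridamole to block hENT1 nucleoside transport. Viable cells were counted by colorimetric MTT assay, and EC50 was taken as the concentration blocking proliferation by 50%.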

[24] = Cytotoxicity against human PANC1 cells assessed as cell viability by MTT assay in absence of hENT1 inhibitor dipyridamole; format: functional, cell-based; conditions: PANC-1; outline: as §6
[25] = Cytotoxicity against human RT112 cells assessed as cell viability by MTT assay in presence of dCK substrate deoxycytidine; format: functional, cell-based; conditions: RT-112
Outline: (§7)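 RT112 cancer cells were grown with the test agent, with or without 2′-deoxycytidine as a competing dCK substrate to mimic dCK down-regulation. Viable cells were counted by colorimetric MTT assay, and EC50 was taken as the concentration blocking proliferation by 50%.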

[26] = Cytotoxicity against human RT112 cells assessed as cell viability by MTT assay in absence of dCK substrate deoxycytidine; format: functional, cell-based; conditions: RT-112; outline: as §7
[27] = system: Serum; experiment: Prodrug activation in human serum assessed as formation of (S)-2-((((2R,3R,5R)-5-(4-amino-2-oxopyrimidin-1(2H)-yl)-4,4-difluoro-3-hydroxytetrahydrofuran-2-yl)methoxy)oxidophosphorylamino)propanoate at 5 mg measured after 5.5 hrs by [31P]-NMR spectroscopic analysis; format: cell-free; outline: as §4
[28] = target: T1, Cytidine deaminase; experiment: Drug degradation assessed as recombinant human cytidine deaminase-mediated dFdU formation at 100 uM measured within 2 mins by UV absorption spectroscopic analysis; format: ADME
Outline: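 Compound or gemcitabine incubated with cytidine deaminase. UV absorption scanned at 220–350 nm over 30 min. Deamination to dFdU is read as an absorbance shift from 267 to 257 nm.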

[29] = system: RT-112; experiment: Ratio of EC50 for human RT112 cells in presence of dCK substrate deoxycytidine to EC50 for human RT112 cells in absence of dCK substrate deoxycytidine; format: functional
Outline: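 RT112 cells exposed to compound with or without the dCK substrate 2′-deoxycytidine, which competes for dCK activity. Viable cells counted by colorimetric MTT assay. EC50 is the concentration blocking cell proliferation, compared between the two conditions.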

T1 sequence (P32320 whole entry): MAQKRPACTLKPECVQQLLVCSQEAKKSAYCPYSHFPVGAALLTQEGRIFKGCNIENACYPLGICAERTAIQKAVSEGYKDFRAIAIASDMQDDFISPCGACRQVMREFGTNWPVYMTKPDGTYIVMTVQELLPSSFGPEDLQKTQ

CCCCCCOC(=O)[C@H](C)NP(=O)(OC[C@H]1O[C@@H](n2ccc(N)nc2=O)C(F)(F)[C@@H]1O)Oc1cccc2ccccc12 (some centres undefined)
IC50 [1]: 75 nM
IC50 [2]: 22 nM

C[C@H](NP(=O)(OC[C@H]1O[C@@H](n2ccc(N)nc2=O)C(F)(F)[C@@H]1O)Oc1cccc2ccccc12)C(=O)OC1CCCC1 (some centres undefined)
IC50 [1]: 110 nM
IC50 [2]: 180 nM
IC50 [3]: 460 nM
IC50 [4]: 150 nM
Ratio IC50 [5]: 2

C[C@H](NP(=O)(OC[C@H]1O[C@@H](n2ccc(N)nc2=O)C(F)(F)[C@@H]1O)Oc1cccc2ccccc12)C(=O)OC1CCCCC1 (some centres undefined)
IC50 [1]: 140 nM
IC50 [2]: 320 nM

C[C@H](NP(=O)(OC[C@H]1O[C@@H](n2ccc(N)nc2=O)C(F)(F)[C@@H]1O)Oc1cccc2ccccc12)C(=O)OCc1ccccc1 (some centres undefined)
remaining at 1 h, 0.5 µM [6]: 1%
half-life at 1 µM [7]: 79 min
IC50 [1]: 100 nM
IC50 [2]: 35 nM
IC50 [3]: 570 nM
IC50 [4]: 240 nM
Ratio IC50 [8]: 2
Ratio IC50 [5]: 2

CCCCCOC(=O)[C@H](C)NP(=O)(OC[C@H]1O[C@@H](n2ccc(N)nc2=O)C(F)(F)[C@@H]1O)Oc1cccc2ccccc12 (some centres undefined)
IC50 [1]: 73 nM
IC50 [2]: 30 nM

C[C@H](NP(=O)(OC[C@H]1O[C@@H](n2ccc(N)nc2=O)C(F)(F)[C@@H]1O)Oc1ccccc1)C(=O)OCc1ccccc1 (some centres undefined) [FOSGEMCITABINE PALABENAMIDE]
Drug metabolism [9]: Active
Drug metabolism [10]: Active
Drug metabolism [11]: Active
IC50 [1]: 100 nM
IC50 [2]: 35 nM
IC50 [3]: 440 nM
IC50 [4]: 150 nM
Drug metabolism [12]: Active
Activity [13]: Non-toxic
TGI [14]: Active
TGI [15]: Active
TGI [16]: Active
Activity [17]: < 4%
Drug metabolism [18]: Active
Drug metabolism [19]: Active
Drug metabolism [20]: Active
Drug metabolism [21]: Active
Stability [22]: Stable
EC50 [23]: 162 µM
EC50 [24]: 190 µM
EC50 [25]: 0.7 nM
EC50 [26]: 0.2 nM
Drug metabolism [27]: Active

Nc1ccn([C@@H]2O[C@H](CO)[C@@H](O)C2(F)F)c(=O)n1 [GEMCITABINE]
IC50 [1]: 86 nM
IC50 [3]: 1040 nM
IC50 [4]: 670 nM
Activity [13]: Non-toxic
TGI [14]: inactive
TGI [15]: Active
TGI [16]: Active
Drug metabolism [18]: Not Active
Drug metabolism [19]: Not Active
Drug metabolism [20]: Not Active
Drug metabolism [21]: Not Active
Stability [28]: Unstable
EC50 [23]: > 2000 µM
EC50 [24]: 611 µM
Ratio EC50 [29]: 75
EC50 [25]: 105 nM
EC50 [26]: 1.4 nM
